Measured values taken from ChEMBL document CHEMBL4376883, “Discovery and Optimization of Small Molecules Targeting the Protein-Protein Interaction of Heat Shock Protein 90 (Hsp90) and Cell Division Cycle 37 as Orally Active Inhibitors for the Treatment of Colorectal Cancer” (J Med Chem, 2020).

How the values were obtained:
HCT-116 [1] = test: Antiproliferative activity against human HCT116 cells measured after 72 hrs by CCK8 assay; assay type: functional, cell-based; conditions: HCT-116, 72 h
How it was run: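 Cells grown in RPMI 1640 with 10% FBS at 37 °C, 5% CO2; STR-authenticated and mycoplasma-checked. Seeded at 3000-5000 cells/well and left 24 h. Serial compound dilutions added for 72 h, with matched DMSO as control. Viability read by CCK8 kit using the standard protocol. IC50 values derived from at least three parallel experiments.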

[2] = Half life in human liver microsomes at 10 uM preincubated for 5 mins followed by NADPH addition by LC-MS/MS analysis; assay type: ADME, Microsome
How it was run: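 Compound at 10 µM preincubated 5 min at 37 °C with human or mouse liver microsomes (0.5 mg/mL) in 100 mM phosphate, pH 7.4. Reaction started with 1 mM NADPH, stopped with cold acetonitrile, centrifuged and analysed by LC-MS/MS.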

[3] = Tmax in tumor of human HCT116 cells xenografted BALB/c mouse at 80 mg/kg, po administered as single dose by LC-MS/MS analysis; assay type: ADME, organism-based, Neoplasm
How it was run: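 HCT116-xenografted mice (n = 6 per group) received a single oral 80 mg/kg dose. Blood and tumor were sampled at 0 to 24 h. Plasma was obtained by centrifugation at 3000 rpm for 10 min. Samples were stored at −80 °C and quantified by LC-MS/MS.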

[4] = Half life in plasma of human HCT116 cells xenografted BALB/c mouse at 80 mg/kg administered as single dose by LC-MS/MS analysis
[5] = Cmax in tumor of human HCT116 cells xenografted BALB/c mouse at 80 mg/kg, po administered as single dose by LC-MS/MS analysis; assay type: ADME, organism-based, Neoplasm; parameters: dose 80 mg/kg, route oral
How it was run: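 Tumour-bearing mice (n = 6 per group) given one oral dose of 80 mg/kg. Blood and tumour collected into heparinized tubes at 0, 0.25, 0.5, 1, 2, 4, 8, 12 and 24 h. Plasma obtained by centrifugation at 3000 rpm for 10 min. Samples stored at -80 °C and quantified by LC-MS/MS.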

HCT-116 [6] = test: Effect on HSP90 expression in human HCT116 cells at 10 uM measured up to 48 hrs by Western blot analysis; assay type: cell-based; conditions: hct-116, 48 h
How it was run: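 HCT116 cells treated with 0, 1, 5 or 10 µM for 24 h, or with 10 µM for 0, 4, 12, 24 or 48 h. Lysates separated by SDS-PAGE and blotted. Membranes blocked in 5% milk, primary antibodies overnight at 4 °C, HRP secondaries, chemiluminescent detection.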

Heat shock protein HSP90 = Heat shock protein HSP90 (Homo sapiens, UniProt P07900+P08238); test: Binding affinity to recombinant […] biotinylated-HSP90 N-terminal domain (9 to 236 residues) (unknown origin) expressed in Escherichia coli BL21 (DE3) by biolayer interferometry
How it was run: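 Biotinylated Hsp90 (100 µg/mL) loaded onto streptavidin sensors prewetted 10 min in PBS with 0.05% BSA and 0.01% Tween 20. Analyte binding measured at 28 °C. Double reference subtraction applied; data fitted to a 1:1 model with K_D = K_off/K_on.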

## Cc1cc(C)c(S(=O)(=O)N(CC(=O)O)c2ccc(Nc3ccnc(N4CCNCC4)n3)cc2)c(C)c1
HCT-116 [1]
  IC50: 1.73 µM
[2]
  half-life at 10 µM: 2.08 h
[3]
  Tmax: 1 h
[4]
  T1/2: 1.46 h
[5]
  Cmax: 50000 ng/mL
HCT-116 [6]
  Activity: Non-Toxic
Heat shock protein HSP90
  Kd: 0.5 µM
